Series [1] is described as follows: Resistance index, ratio of IC50 for antimalarial activity against asexual blood stage multi drug-resistant Plasmodium falciparum K1 to IC50 for antimalarial activity against asexual blood stage drug-sensitive Plasmodium falciparum NF54. Format: functional. In short, it runs like this: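 Resistance index is IC₅₀(K1)/IC₅₀(NF54). Both IC₅₀s came from the [³H]-hypoxanthine incorporation assay, as means of ≥2 independent experiments.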

The test system of series [2] is Plasmodium falciparum NF54. Description: Inhibition of tubulin polymerization in asexual stage (II) Plasmodium falciparum NF54 early gametocytes at 2400 nM incubated for 24 hrs by tubulin tracker Oregon Green staining method. The method, boiled down: (§1)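 Treatment at 600 nM for asexual parasites (~1% parasitemia, 5% hematocrit, sorbitol-synchronized rings) or 2400 nM for early gametocytes (~2% gametocytemia, 2% hematocrit, 20% I/60% II/20% III). 24 h at 37 °C, 90% N₂/5% CO₂/5% O₂, DMSO <0.1%. Stained with 250 nM Tubulin Tracker Oregon Green 488 for 30 min and Hoechst (100 nM) for 10 min. PBS-washed, imaged live by confocal microscopy. Colchicine (20 μM) positive control.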

The next series relates to Hemozoin. Briefly: Inhibition of beta-hematin formation […] incubated for 5 hrs by NP40 detergent-mediated assay. In short, it runs like this:
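Cell-free β-hematin formation assay in NP-40 (305.5 μM) lipid-mimic medium. Compounds from 20 mM stock serially diluted across wells, in duplicate. Hematin suspended in 1 M acetate buffer pH 4.8; plates incubated ~5 h at 37 °C. Then pyridine solution (with HEPES pH 7.4) and acetone added; absorbance at 405 nm. IC₅₀ by curve fit.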

Series [3] in a line: Volume of distribution at steady state in Balb/c mouse at 3 mg/kg, iv measured up to 24 hrs by LC-MS/MS analysis. The series is classed as ADME, organism-based. As to conditions: in vivo, read-out: Vdss. The method, boiled down: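 Intravenous dosing in male Balb/c mice, fed ad libitum. Tail-vein blood sampled into heparinized tubes at 0.17, 0.5, 1, 3, 5, 7, 9 and 24 h, frozen at −80 °C. Blood extracted by acetonitrile protein precipitation with internal standard; LC−MS/MS quantitation, LOQ 2 ng/mL. Noncompartmental analysis based on curve stripping.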

A short description of series [4]: Metabolic stability in rat liver microsomes assessed as compound remaining at 1 uM incubated for 30 mins by LC-MS/MS analysis. Format: ADME, Microsome. The conditions noted are these: read-out: Stabilty. The method, boiled down: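 Single-point design: 1 μM compound with 0.4 mg/mL liver microsomes in 0.1 M phosphate buffer pH 7.4 for 30 min. Quenched with ice-cold acetonitrile containing carbamazepine internal standard, centrifuged, analyzed by LC−MS/MS. Percent remaining from internal-standard-corrected peak areas at 30 min versus 0 min. Propranolol, midazolam and MMV390048 as controls.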
For orientation: Liver microsomes are a subcellular fraction often used to study metabolism.

The test system of series [5] is Plasmodium falciparum NF54. Briefly: Inhibition of tubulin polymerization in asexual blood stage Plasmodium falciparum NF54 at 600 nM incubated for 24 hrs by tubulin tracker Oregon Green staining method. In short, it runs like this:
as §1

Series [6] concerns Plasmodium falciparum. Description: Antiplasmodial activity against […] Plasmodium falciparum NF54 late gametocytes transfected with GFP-Luc […] at 5 uM incubated for 48 hrs by microscopy based luciferase reporter gene assay relative to control. The series is classed as functional. The method, boiled down:
(§2)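 NF54-Pfs16-GFP-Luc gametocytes, assays set up day 5 (early, stage II/III) or day 10 (late, stage IV/V). Culture at 2−3% gametocytemia, 1.5% hematocrit, 48 h drug exposure at 37 °C under 90% N₂/5% O₂/5% CO₂. Lysates mixed with luciferin; bioluminescence read with 10 s integration. Dual-point: one biological repeat in technical triplicate. Methylene blue (5 μM) reference.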
Background: In a reporter assay the amount or activity of a reporter protein is the signal.

The test system of another series is Plasmodium berghei. Description: Antimalarial activity against GFP-transfected Plasmodium berghei ANKA infected in NMRI mouse model assessed as reduction in parasitemia at 50 mg/kg, po dosed 4 times relative to control. Set-up: scale not given: the % may be the effect or the level left. The series is classed as functional. In short, it runs like this:
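Mice (n = 3) infected with GFP-transfected P. berghei ANKA. Compound in 70% Tween-80/30% ethanol, diluted 10-fold in water, given orally at 4, 24, 48 and 72 h post-infection. Blood taken day 4 (96 h); parasitemia by flow cytometry, detection limit 0.1%. Activity = difference in mean % parasitemia between control and treated, as % of control.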

Series [7] relates to Plasmodium falciparum. Briefly: Antiplasmodial activity against […] Plasmodium falciparum NF54 early gametocytes transfected with GFP-Luc […] incubated for 48 hrs by microscopy based luciferase reporter gene assay relative to control. The series is classed as functional, organism-based. The conditions noted are these: NF54, 48 h. The method, boiled down:
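Transgenic NF54-Pfs16-GFP-Luc gametocytes, read by luciferase reporter. Early assays were set up on day 5 (50% stage II/50% stage III) and late assays on day 10 (40% stage IV/60% stage V). Luciferin was added to lysates at room temperature and bioluminescence read. Methylene blue (5 μM) was the reference. Single-point screens at 1 and 5 μM used n=1 in technical triplicate. IC₅₀ came from a normalized nonlinear fit, n≥3 in triplicate.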

Series [8] relates to Plasmodium falciparum. Briefly: Antiplasmodial activity against […] Plasmodium falciparum NF54 early gametocytes transfected with GFP-Luc […] at 5 uM incubated for 48 hrs by microscopy based luciferase reporter gene assay relative to control. Format: functional. In short, it runs like this: as §2

Each structure is given as a SMILES string. Active and inactive are the calls of the source. No cut-off for these calls is given here.

Consider `CCNCc1cc(Cl)cc(Nc2nc3cc(F)c(F)cc3n2Cc2ccc(C(F)(F)F)cc2)c1O`, for which the Ratio IC50 in series [1] turned out to be 0.42. Moreover, the inhibition entry in [2] and in series [5] was “Active” throughout. Further, the half-inhibitory concentration (IC50) (usually the concentration that inhibits the measured activity by half) in the series on Hemozoin was 18.1 µM; with Plasmodium falciparum [7] it was 0.46 µM. The Vd in series [3] was 5.8 L/kg. For the same compound, the remaining at 0.5 h, 1 µM in [4] was 98%. Further, the figures for the inhibition at 5 µM in the series on Plasmodium falciparum [6] and with Plasmodium falciparum [8] were 0% and 91%, respectively. Further, the Activity in the series with Plasmodium berghei stood at 98%.

The record behind these values is ChEMBL document CHEMBL4834426, “Antimalarial Benzimidazole Derivatives Incorporating Phenolic Mannich Base Side Chains Inhibit Microtubule and Hemozoin Formation: Structure-Activity Relationship and In Vivo Oral Efficacy Studies” (J Med Chem, 2021).
